Results reported in publication PMC5509056 (FEBS letters, 2017).

Key:
[1] = test system: rat hippocampus membranes; assay: Agonist-stimulated [^35S]GTPγS binding in rat hippocampus membranes; type: biochemical, rat (Wistar)
[2] = test system: supraoptic nucleus (SON) neurons; μ receptor; assay: Whole cell patch clamp, evoked outward / holding current in SON neurons; type: cell-based, rat (Sprague Dawley); conditions: for holding current response in SON: 1 μM, six cells in the SON
[3] = test system: suprachiasmatic nucleus (SCN) cells; assay: Whole cell patch clamp, holding current in SCN neurons; type: cell-based, rat (Sprague Dawley); conditions: 1 μM, six cells in the SCN
[4] = test system: rostral supraoptic nucleus (SON) cells; assay: Spontaneous firing rate; type: cell-based, rat (Sprague Dawley); conditions: 1 μM, six cells in the SON
In short: (§1)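 Coronal hypothalamic slices (250 μm) came from halothane-anaesthetised 20–24-day-old rats, cut in ice-cold sucrose ACSF and warmed to 35°C over 30 min. Slices were held submerged in 32°C ACSF (MgCl2 1.2, CaCl2 2.4 mM) gassed with 95% O2/5% CO2. Neurons were visualised by IR-DIC and patched with 5–8 MΩ pipettes (K-gluconate internal, pH 7.2) for whole-cell current and/or voltage clamp.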

[5] = test system: suprachiasmatic nucleus (SCN) cells; assay: Spontaneous firing rate; type: cell-based, rat (Sprague Dawley); conditions: 1 μM, six cells in the SCN
In short: as §1

mu-opioid receptor (MOR) = conditions: endomorphins EM1 and EM2; ref [5], [6], [7]; cited from earlier work

Molecule	holding current response in SCN [3]	SFR response in SON [4]	holding current response in SON [2]	SFR response in SCN [5]	binding affinity and selectivity to MOR (in words) (mu-opioid receptor (MOR))	further results
C=CCN1CC[C@]23c4c5ccc(O)c4O[C@H]2C(=O)CC[C@@]3(O)[C@H]1C5 [naloxone, reference compound]	–	–	–	–	–	inhibition of agonist effect of Mx-1 in promoting incorporation of γ-GTP ([1]; naloxone saturating concentrations (10 μM) with Mx-1): inhibited the agonist effect of Mx-1
CTOP [reference compound]	–	–	–	–	–	Mx-1 evoked current amplitude in presence of CTOP ([2]; CTOP 100 nM added to bath with 100 nM Mx-1, six SON neurons): 3.8 ± 2.0 pA
NH2-PPPRSPYSGKGLGPGNLLHSALLPIHCICLC-COO^- [Mx-3]	no measurable difference	no measurable difference	no measurable difference	no measurable difference	–	agonist-stimulated activity of Mx-3 compared with Mx-1 ([1]; [^35S]GTPγS, rat hippocampus membranes, comparison with Mx-1, discussion): greater than that displayed by Mx-1; [^35S]GTPγS binding at high concentrations (decrease) ([1]; high concentrations, for Mx-1: 1.2, 2.4 and 4.8 μM): not observed
NH2-TSRTDGTQS-COO^- [Mx-2]	no measurable difference	no measurable difference	no measurable difference	no measurable difference	–	–
Tyr-Pro-Phe-Phe-NH2 [EM2]	–	–	–	–	high binding affinity and selectivity to the mu-opioid receptor	–
Tyr-Pro-Trp-Phe-NH2 [EM1]	–	–	–	–	high binding affinity and selectivity to the mu-opioid receptor	–
